# MC4R barr agon = human MC4R agonism via beta-arrestin | activation, % at 8.9 µM | P32245 | 360,000 compounds, 0.98% hits | U2OS MC4R beta-arrestin complementation, luminescence; percent of melanotan II response, DMSO zero;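 active = activation above a per-plate cutoff, the mean activation of sample wells on that plate plus 3 SD, cut at about 8% in these data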
# A1 inh = inhibitors of the anti-apoptotic protein A1, read as caspase activation. MEF A1-2A-BIM cells, Caspase-Glo 3/7 luminescence, 3 h; percent of clofoctol response, vehicle zero. caspase activation, % (no concentration beside the values). 330,000 compounds, 0.066% hits. AID 2462;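 active = over half of replicate activation scores above 10%, or exactly half above 10 with the replicate mean above 10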
# MC4R antag cAMP = human MC4R antagonism in cAMP assay; P32245; MC4R-expressing cells, MTII-stimulated cAMP, LANCE TR-FRET; inhibition, % at 6.5 µM; 360,000 compounds, 0.48% hits;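 active = inhibition above its plate's cutoff, the mean of tested wells on that plate plus 3 SD, cut at about 29% in these data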
#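 system = U2OS cells with stable human MC4R expression | also added = Melanotan II challenge after compound preincubation | dosing = one concentration, 6.5 µM nominal | incubation = compound 30 min, challenge 1 h, detection 1 h | measured by = TR-FRET with Eu-cAMP and labeled anti-cAMP, 671 nm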
# NTR1 agonist = activates human neurotensin receptor 1; activation, % at 20 µM; P30989; 330,000 compounds, 0.17% hits; AID 493036; NTR1-U2OS beta-arrestin-GFP spot imaging, agonist mode;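 active = activation at or above 40% of the spot to cytoplasm intensity ratio, with at least 20 cells analyzed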
# Granule exo inh = blocks lytic granule exocytosis. TALL-104 LAMP-1 surface exposure, flow cytometry; cells stimulated with thapsigargin and PMA. inhibition, % at 10 µM. 360,000 compounds, 0.66% hits;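 active = inhibition above about 55%, limit read from the data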
# HGIII-sPLA2 inh = Blocks human group III sPLA2 activity; Q9NZ20; QFRET BODIPY PC-A2 liposome hydrolysis, fluorescence; inhibition, % at 12.2 µM; 370,000 compounds, 0.56% hits; AID 743126;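 active = inhibition above mean plus 3 SD of compounds lying within the high and low control bounds, cut at about 19% in these data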
# Target sequence (Q9NZ20 whole entry, looked up): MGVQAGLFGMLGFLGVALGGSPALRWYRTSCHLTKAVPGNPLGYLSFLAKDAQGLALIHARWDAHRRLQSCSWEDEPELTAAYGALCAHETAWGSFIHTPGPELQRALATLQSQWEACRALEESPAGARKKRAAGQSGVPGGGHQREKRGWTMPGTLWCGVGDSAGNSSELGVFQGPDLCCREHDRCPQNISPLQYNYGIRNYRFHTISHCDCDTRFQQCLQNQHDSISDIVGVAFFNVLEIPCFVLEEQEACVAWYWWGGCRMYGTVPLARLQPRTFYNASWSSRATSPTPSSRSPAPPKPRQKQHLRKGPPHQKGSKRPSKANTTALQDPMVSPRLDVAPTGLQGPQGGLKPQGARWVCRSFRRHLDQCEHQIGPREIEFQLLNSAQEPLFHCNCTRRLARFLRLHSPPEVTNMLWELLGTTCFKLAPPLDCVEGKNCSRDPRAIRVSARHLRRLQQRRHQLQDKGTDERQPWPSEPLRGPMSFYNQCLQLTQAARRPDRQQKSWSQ
# Numbers stand for hits; 0 = inactive; - = no result given. The list is not random: actives were taken first. Their share in the collection is about 2.5%.
SMILES,MC4R barr agon,A1 inh,MC4R antag cAMP,NTR1 agonist,Granule exo inh,HGIII-sPLA2 inh
CCOC(=O)[C@@]12CN(C(=O)OC(C)(C)C)CC=C1N(Cc1ccc(OC)cc1)C(=O)[C@H]2CC(=O)NCCCN1CCCC1=O,-,-,-,-,-,0
COc1ccc(CN(CCC(c2ccccc2)c2ccc(OC(C)C)cc2)C(=O)CCl)cc1OC (stereo not given),21.3,0,0,0,0,0
COc1ccc(Br)cc1C(=O)NC(=S)Nc1ccc(Cl)c(C(=O)O)c1,0,0,0,0,0,0
O=C1Nc2ccccc2C1(c1ccccc1)c1ccccc1,36.9,0,0,0,0,0
CCCCOCCCNC(=O)C[C@@H]1C(=O)N2CCCC3=C2[C@@]1(C(=O)OCC)CCC3,-,-,-,-,-,0
O=C(CSc1nnc(COc2ccc(Cl)cc2Cl)o1)Nc1ccccn1,8.9,0,0,0,0,0
O=C(C(=O)N1CCC(CNS(=O)(=O)c2cccc3ccccc23)CC1)c1cccs1,-,-,-,-,-,0
CC(C)c1nc(SCC(=O)Nc2cccc3ccccc23)n[nH]1,0,0,0,0,0,0
COC(=O)[C@]12C[C@H](CC(=O)N3CCCC3)C(=O)N(CCC3=CCCCC3)C1=C[C@H](COCc1ccccc1)O[C@@H]2C,-,-,-,-,-,0
Cc1noc(C)c1S(=O)(=O)N(C)C[C@@H]1OCc2cn(nn2)CCCC(=O)N([C@H](C)CO)C[C@H]1C,-,-,-,-,-,0
C=C(C)Cn1c(SCC(=O)N/N=C(\C)c2ccc(Br)cc2)nnc1-c1ccc(Br)cc1,-,-,-,-,-,0
CC(C)(C)CC(C)(C)NC(=O)c1ccccc1,0,0,0,0,0,0
O=C(CSc1nc2cc(Cl)ccc2s1)NCc1ccc2c(c1)OCO2,9.5,0,0,0,0,0
O=[N+]([O-])c1cc(-c2ncccn2)c([N+](=O)[O-])s1,0,0,0,0,78.0,0
COc1cccc(-c2sc3ccccc3c2-c2ccc(OCCN3CCCCC3)cc2)c1,18,0,0,0,0,-
CCN(C(=O)[C@@H](C)[C@@H](O)c1ccc(C(C)=O)cc1)c1ccccc1,-,-,-,-,-,0
O=C(Nc1ncccn1)c1cc([N+](=O)[O-])cc([N+](=O)[O-])c1,0,0,0,0,0,0
Cc1cc(C)c2nc(NNC(=O)c3ccc(S(=O)(=O)N4CC(C)CC(C)C4)cc3)sc2c1 (stereo not given),0,0,0,0,0,41
O=C1[C@H](Cc2ccccc2)NCC=CC[C@H](c2ccc(Cl)cc2)N1Cc1ccccc1,8.6,-,0,-,0,0
S=C(NN=Cc1ccc2c(c1)OCO2)NN=Cc1ccc2c(c1)OCO2,0,-,0,-,0,0
NC(N)=N/N=C/c1ccc(OCc2ccc(Cl)cc2)cc1,0,0,0,0,73.3,0
Cc1ccc(NC(=O)Cn2c(O)c(N=NS(=O)(=O)c3ccc(C)cc3)c3ccccc32)cc1,0,0,0,0,56,0
O=C(CSc1nc(-c2ccc(Cl)cc2)cs1)Nc1cccc([N+](=O)[O-])c1,0,0,0,0,65,0
CCN(Cc1ccncc1)Cc1c(O)ccc2cc(Br)ccc12,0,-,0,0,0,0
Cc1ccc(Sc2c(C)nn(C(=O)c3cccc(S(=O)(=O)N4CCOCC4)c3)c2C)cc1,9.2,0,0,0,0,0
SMILES,MC4R barr agon,A1 inh,MC4R antag cAMP,NTR1 agonist,Granule exo inh,HGIII-sPLA2 inh
O=C(CNC(=O)c1sc2ccccc2c1Cl)NCc1cccc(C(F)(F)F)c1,9.4,0,0,0,0,0
O=C(Nc1ccc(Br)c(C(F)(F)F)c1)c1ccc(C(F)(F)F)cc1,8.5,0,0,0,0,0
O=C(/C=C\c1cn(-c2ccccc2)nc1-c1ccc2c(c1)OCCO2)N1CCOCC1,8.5,0,0,0,0,0
COc1cc(OC)cc(C(C)c2ccc(C)cc2)c1 (stereo not given),-,-,-,-,-,0
COc1cccc(-c2sc3cc(OC)c(OC)cc3c2-c2ccc(OCCN3CCCCC3)cc2)c1,11,-,0,0,62,-
O=c1c(O[C@H]2O[C@@H](CO)[C@H](O)[C@@H](O)[C@@H]2O)c(-c2ccc(O)cc2)oc2cc(O)cc(O)c12,0,0,0,0,68,0
O=C(COC(=O)c1cccc(Br)c1)NC(=O)NC1CCCC1,8.8,-,0,0,0,0
CCOc1ccc(-c2noc(-c3csc([C@@H]4C[C@H](O)[C@@H](CO)O4)n3)n2)cc1,0,-,0,-,0,0
Cc1ccc(C(=O)N/C(=C\c2ccc(-c3cc(Cl)ccc3Cl)o2)C(=O)NCc2cccnc2)cc1,0,0,0,0,0,0

# Screening results (PubChem BioAssay)
